# Test results reported in ChEMBL document CHEMBL3351641, “Bradykinin antagonists and thiazolidinone derivatives as new potential anti-cancer compounds” (Bioorg Med Chem, 2014).
# Active and inactive are the calls of the source. The rule behind the calls is not given here.
# Assays:
# [1] = target: RAC-alpha serine/threonine-protein kinase (Homo sapiens) (UniProt P31749); experiment: Inhibition of AKT1 phosphorylation in human HEK293 cells overexpressing CHI3L1 gene at 10 uM after 24 hrs by Western blot analysis; type: cell-based
# How it was run: (§1)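 293_CHI3L1 or U373 cells seeded in triplicate at 10⁵ cells/well in DMEM/10% FBS and grown to near-confluence. Serum-starved 24 h; U373 then stimulated with 10% FBS. Treated with compound 24 h. Lysates run on 10% SDS–PAGE and blotted for phospho-ERK1/2 or phospho-AKT1 (4 °C overnight), ECL detection. Membranes stripped and reprobed for β-actin.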
# [2] = Cytotoxicity against human Small cell lung cancer cells assessed as reduction in cell viability after 72 hrs by MTT assay; type: functional, cell-based; details: Cancer cell lines
# [3] = target: T1, Mitogen-activated protein kinase; ERK1/ERK2 (Homo sapiens) (UniProt P27361+P28482); experiment: Inhibition of ERK1/2 phosphorylation in human U373 cells overexpressing CHI3L1 gene after 24 hrs by Western blot analysis; type: cell-based; details: U-373MG ATCC; how it was run: as §1
# [4] = Antitumor activity against human Small cell lung cancer cells xenografted in mouse assessed as tumor growth inhibition; type: functional, Cancer cell lines
# [5] = target: T1, Mitogen-activated protein kinase; ERK1/ERK2 (Homo sapiens); experiment: Inhibition of ERK1/2 phosphorylation in human HEK293 cells overexpressing CHI3L1 gene after 24 hrs by Western blot analysis; type: cell-based; how it was run: as §1
# [6] = target: RAC-alpha serine/threonine-protein kinase (Homo sapiens) (UniProt P31749); experiment: Inhibition of AKT1 phosphorylation in human HEK293 cells overexpressing CHI3L1 gene after 24 hrs by Western blot analysis; type: cell-based; how it was run: as §1
# [7] = target: RAC-alpha serine/threonine-protein kinase (Homo sapiens) (UniProt P31749); experiment: Inhibition of AKT1 phosphorylation in human HEK293 cells overexpressing CHI3L1 gene at 50 uM after 24 hrs by Western blot analysis; type: cell-based; how it was run: as §1
# [8] = Cytotoxicity against human UPN1 cells assessed as reduction in cell viability after 72 hrs by MTT assay; type: functional, cell-based; details: UPN1, 72 h
# How it was run: (§2)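 Cells seeded in triplicate at 3 × 10³ cells/well: 293_CHI3L1, U373 and C6 in DMEM; UPN1 in alpha-MEM; Granta, JeKo and Mino in RPMI. Compounds added by serial dilution at final 0.01, 0.1, 1, 10 and 100 µM for 72 h. MTT read-out gives viable cells as % of DMSO vehicle control. IC50 is the concentration giving 50% cell death versus control.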
# [9] = target: RAC-alpha serine/threonine-protein kinase (Homo sapiens) (UniProt P31749); experiment: Inhibition of AKT1 phosphorylation in human U373 cells overexpressing CHI3L1 gene after 24 hrs by Western blot analysis; type: cell-based; details: U-373MG ATCC; how it was run: as §1
# [10] = target: T1, Mitogen-activated protein kinase; ERK1/ERK2 (Homo sapiens); experiment: Inhibition of ERK1/2 phosphorylation in human HEK293 cells overexpressing CHI3L1 gene at 50 uM after 24 hrs by Western blot analysis; type: cell-based; how it was run: as §1
# C6 [11] = experiment: Cytotoxicity against rat C6 cells assessed as reduction in cell viability after 72 hrs by MTT assay; type: functional, cell-based; details: C6, 72 h; how it was run: as §2
# [12] = target: T1, Mitogen-activated protein kinase; ERK1/ERK2 (Homo sapiens); experiment: Inhibition of ERK1/2 phosphorylation in human HEK293 cells overexpressing CHI3L1 gene at 10 uM after 24 hrs by Western blot analysis; type: cell-based; how it was run: as §1
# [13] = target: RAC-alpha serine/threonine-protein kinase (Homo sapiens) (UniProt P31749); experiment: Inhibition of AKT1 phosphorylation in human U373 cells at 10 uM after 24 hrs by Western blot analysis; type: cell-based; details: U-373MG ATCC; how it was run: as §1
# HEK293 [14] = experiment: Cytotoxicity against HEK293 cells overexpressing CHI3L1 gene assessed as reduction in cell viability at 50 uM after 72 hrs by MTT assay; type: functional, cell-based; details: Homo sapiens
# [15] = (§3) Cytotoxicity against human U373 cells assessed as reduction in cell viability at 1 uM after 72 hrs by MTT assay in presence of temozolomide; type: functional, U-373MG ATCC
# How it was run: (§4)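 U373 or C6 glioma cells seeded in triplicate at 3 × 10³ cells/well in DMEM. Exposed 72 h to temozolomide at final 10, 100, 250, 500 and 1000, alone or combined with 1 µM bradykinin antagonist. MTT read-out gives viability as % of vehicle control. Mean of two experiments run in triplicate.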
# Granta [16] = experiment: Cytotoxicity against human Granta cells assessed as reduction in cell viability after 72 hrs by MTT assay; type: functional, cell-based; how it was run: as §2
# [17] = Cytotoxicity against human U373 cells assessed as reduction in cell viability after 72 hrs by MTT assay; type: functional, cell-based, U-373MG ATCC; details: U373 MG; how it was run: as §2
# [18] = Cytotoxicity against human Jeko cells assessed as reduction in cell viability after 72 hrs by MTT assay; type: functional, cell-based; details: JeKo-1, 72 h; how it was run: as §2
# [19] = target: T1, Mitogen-activated protein kinase; ERK1/ERK2 (Homo sapiens); experiment: Inhibition of ERK1/2 phosphorylation in human U373 cells at 50 uM after 24 hrs by Western blot analysis; type: cell-based; details: U-373MG ATCC; how it was run: as §1
# HEK293 [20] = experiment: Cytotoxicity against HEK293 cells overexpressing CHI3L1 gene assessed as reduction in cell viability after 72 hrs by MTT assay; type: functional, cell-based; details: Homo sapiens, HEK293, 72 h; how it was run: as §2
# C6 [21] = experiment: Cytotoxicity against rat C6 cells assessed as reduction in cell viability at 1 uM after 72 hrs by MTT assay in presence of temozolomide; type: functional; how it was run: as §4
# [22] = Cytotoxicity against human Mino cells assessed as reduction in cell viability after 72 hrs by MTT assay; type: functional, cell-based; how it was run: as §2
# [23] = Cytotoxicity against human Jeko cells assessed as viable cells at 100 uM after 72 hrs by MTT assay; type: functional; details: JeKo-1, 72 h, read-out: Activity; how it was run: as §2
# Mino = experiment: Cytotoxicity against human Mino cells assessed as reduction in cell viability at 100 uM after 72 hrs by MTT assay; type: functional, cell-based; how it was run: as §2
# [24] = Cytotoxicity against human UPN1 cells assessed as viable cells at 100 uM after 72 hrs by MTT assay; type: functional; details: UPN1, 72 h, read-out: Activity; how it was run: as §2
# Granta [25] = experiment: Cytotoxicity against human Granta cells assessed as reduction in cell viability at 100 uM after 72 hrs by MTT assay; type: functional, cell-based; how it was run: as §2
# U-373MG ATCC = experiment: as §3; type: functional; how it was run: as §4
# RAC-alpha serine/threonine-protein kinase (Homo sapiens), sequence (P31749 whole entry): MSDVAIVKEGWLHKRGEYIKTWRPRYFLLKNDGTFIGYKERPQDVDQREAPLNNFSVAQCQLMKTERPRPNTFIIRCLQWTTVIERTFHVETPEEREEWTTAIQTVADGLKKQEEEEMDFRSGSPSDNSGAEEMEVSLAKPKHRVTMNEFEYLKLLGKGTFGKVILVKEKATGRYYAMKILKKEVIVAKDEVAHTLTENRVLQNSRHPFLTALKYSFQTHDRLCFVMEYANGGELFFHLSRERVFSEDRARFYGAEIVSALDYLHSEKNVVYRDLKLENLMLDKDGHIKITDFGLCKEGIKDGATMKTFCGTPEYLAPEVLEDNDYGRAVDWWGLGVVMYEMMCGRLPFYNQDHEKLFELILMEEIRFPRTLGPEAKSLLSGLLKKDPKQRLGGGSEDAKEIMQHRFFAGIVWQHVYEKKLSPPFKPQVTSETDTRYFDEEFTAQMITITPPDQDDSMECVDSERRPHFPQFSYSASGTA
# T1 sequence (P27361 whole entry, looked up): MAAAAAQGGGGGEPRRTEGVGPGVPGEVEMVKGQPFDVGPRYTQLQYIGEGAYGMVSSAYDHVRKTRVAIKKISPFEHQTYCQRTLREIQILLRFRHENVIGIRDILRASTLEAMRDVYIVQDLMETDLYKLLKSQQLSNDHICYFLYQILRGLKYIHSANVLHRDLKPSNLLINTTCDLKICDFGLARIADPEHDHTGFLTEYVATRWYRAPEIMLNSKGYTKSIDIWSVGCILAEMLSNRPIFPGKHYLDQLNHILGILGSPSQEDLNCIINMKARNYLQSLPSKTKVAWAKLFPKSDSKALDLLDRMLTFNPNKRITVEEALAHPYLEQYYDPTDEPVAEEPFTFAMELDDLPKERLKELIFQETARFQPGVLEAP
# T1 sequence (P28482 whole entry, looked up): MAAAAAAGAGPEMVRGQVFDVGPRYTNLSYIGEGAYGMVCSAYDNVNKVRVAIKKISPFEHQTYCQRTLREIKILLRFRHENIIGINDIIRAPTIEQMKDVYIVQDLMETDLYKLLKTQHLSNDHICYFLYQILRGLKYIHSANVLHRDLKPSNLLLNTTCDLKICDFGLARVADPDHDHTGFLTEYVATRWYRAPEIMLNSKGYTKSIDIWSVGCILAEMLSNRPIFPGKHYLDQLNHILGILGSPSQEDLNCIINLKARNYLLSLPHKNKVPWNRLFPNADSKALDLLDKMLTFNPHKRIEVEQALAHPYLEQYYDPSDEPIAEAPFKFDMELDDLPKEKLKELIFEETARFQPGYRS
smiles,measurement,setting,value
CC1(C)CC(NC(=O)[C@H](Cc2ccc(OCc3c(Cl)cccc3Cl)cc2)NC(=O)/C=C/c2c(F)c(F)c(F)c(F)c2F)CC(C)(C)N1,inhibition,[1],Active
same,IC50,[2],1.8 µM
same,inhibition,[3],Dose-dependent effect
same,TGI,[4],91%
same,inhibition,[5],Dose-dependent effect
same,inhibition,[6],Dose-dependent effect
same,inhibition,[7],Active
same,IC50,[8],> 100 µM
same,inhibition,[9],Dose-dependent effect
same,inhibition,[10],Active
same,IC50,C6 [11],4 µM
same,inhibition,[12],Active
same,inhibition,[13],Active
same,inhibition,HEK293 [14],Active
same,Activity,[15],80%
same,IC50,Granta [16],63.3 µM
same,IC50,[17],3.3 µM
same,IC50,[18],49.3 µM
same,inhibition,[19],inactive
same,IC50,HEK293 [20],3.8 µM
same,Activity,C6 [21],80%
COc1ccc(NC(=O)COc2ccc(Cl)cc2/C=C2\SC(=S)N(Nc3nc4ccccc4s3)C2=O)cc1,IC50,[22],55.3 µM
O=C1N=C(N2N=C(c3ccc(Br)cc3)CC2c2ccc(Cl)cc2)S/C1=C1\C(=O)Nc2ccccc21 (configuration not stated),IC50,[22],10 µM
O=C1N=C(N2N=C(c3ccc(Cl)cc3)CC2c2ccc(Cl)cc2)S/C1=C1\C(=O)Nc2ccc(Cl)cc21 (configuration not stated),IC50,[22],80.7 µM
same,IC50,C6 [11],1.22 µM
O=C1N=C(N2N=C(c3ccc(Br)cc3)CC2c2ccc(Cl)cc2)S/C1=C1\C(=O)Nc2ccc(Cl)cc21 (configuration not stated),IC50,[22],7.4 µM
O=C1N=C(N2N=C(c3ccc(Cl)cc3)CC2c2ccc(Cl)cc2)S/C1=C1\C(=O)Nc2ccccc21 (configuration not stated),IC50,[22],68.2 µM
same,viability at 100 µM,[23],60%
same,Activity,Mino,inactive
same,viability at 100 µM,[24],60%
same,Activity,Granta [25],inactive
COc1ccc(-c2nnc(NC(=O)CN3C(=O)S/C(=C\c4ccc(N(C)C)cc4)C3=O)o2)cc1,IC50,[8],> 100 µM
same,IC50,Granta [16],> 100 µM
same,IC50,[18],> 100 µM
CC1(C)CC(NC(=O)[C@H](Cc2ccc(OCc3c(Cl)cccc3Cl)cc2)NC(=O)OCC2c3ccccc3-c3ccccc32)CC(C)(C)N1,IC50,[8],> 100 µM
same,IC50,C6 [11],15 µM
same,Activity,U-373MG ATCC,inactive
same,IC50,Granta [16],41.2 µM
same,IC50,[17],20 µM
same,IC50,[18],52.3 µM
same,IC50,HEK293 [20],25.8 µM
same,Activity,C6 [21],inactive
O=C1N=C(N2N=C(c3ccc(Br)cc3)CC2c2ccc(Cl)cc2)S/C1=C1\C(=O)Nc2ccc(Br)cc21 (configuration not stated),IC50,[22],0.27 µM
O=C1N=C(N2N=C(c3ccc(Cl)cc3)CC2c2ccc(Cl)cc2)S/C1=C1\C(=O)Nc2ccc(Br)cc21 (configuration not stated),IC50,[22],0.73 µM
O=C1N=C(Nc2ccc(O)cc2)S/C1=C\c1ccc(Cl)cc1,IC50,[22],61.2 µM
same,IC50,[8],> 100 µM
same,IC50,Granta [16],> 100 µM
same,IC50,[18],> 100 µM
CN(C)c1ccc(C2CC(c3ccc(Cl)cc3)=NN2C2=NC(=O)/C(=C3/C(=O)Nc4ccc(Br)cc43)S2)cc1 (configuration not stated),IC50,[22],0.16 µM
O=C1N=C(N2N=C(c3ccccc3)CC2c2ccc(Cl)cc2)S/C1=C1\C(=O)Nc2ccccc21 (configuration not stated),IC50,[8],> 100 µM
same,IC50,Granta [16],> 100 µM
same,IC50,[18],> 100 µM
N=C(N)NCCC[C@H](NC(=O)C1CC2CCCCC2N1C(=O)[C@H](NC(=O)[C@H](CO)NC(=O)[C@@H](NC(=O)CNC(=O)[C@@H]1C[C@@H](O)CN1C(=O)[C@@H]1CCCN1C(=O)[C@H](CCCNC(=N)N)NC(=O)[C@@H](CCCNC(=N)N)NC(=O)/C=C/c1c(F)c(F)c(F)c(F)c1F)C1Cc2ccccc2C1)C1Cc2ccccc2C1)C(=O)O (some centres not stated),inhibition,[3],inactive
same,inhibition,[5],inactive
same,inhibition,[6],inactive
same,IC50,[8],> 100 µM
same,inhibition,[9],inactive
same,IC50,C6 [11],37 µM
same,IC50,Granta [16],> 100 µM
same,IC50,[17],> 100 µM
same,IC50,[18],50.5 µM
same,IC50,HEK293 [20],67.9 µM
